Rows were chosen to be rich in hits. Some 1.6% of all compounds tested hit in one or more screens of this group.
SR-BI uptake up: SR-BI HDL lipid transfer activation | activation, % at 12.5 µM | CHO ldlA[mSR-BI] cells, DiI-HDL uptake fluorescence, 3 h; 100 = double the neutral-control signal | 320,000 tested, 0.096% active;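 active = mean replicate activation of at least 60% and every replicate at or above 60%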
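Test system: SR-BI-overexpressing, LDLR-lacking CHO cells. Measured by: DiI fluorescence, bottom read. Medium: Ham's F12 with 0.5% BSA, HEPES 25 mM, pH 7.4. Timing: 3 h uptake period with compound, 37 °C.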
SR-BI HDL uptake: mouse SR-BI HDL lipid transfer inhibition | Q61009 | ldlA[mSR-BI] CHO cells, DiI-HDL uptake fluorescence, 3 h | inhibition, % at 12.5 µM | 320,000 tested, 0.96% active;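 active = mean replicate inhibition of at least 70% and a set share of replicates each scoring 70 or more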
Target sequence (Q61009 whole entry, looked up): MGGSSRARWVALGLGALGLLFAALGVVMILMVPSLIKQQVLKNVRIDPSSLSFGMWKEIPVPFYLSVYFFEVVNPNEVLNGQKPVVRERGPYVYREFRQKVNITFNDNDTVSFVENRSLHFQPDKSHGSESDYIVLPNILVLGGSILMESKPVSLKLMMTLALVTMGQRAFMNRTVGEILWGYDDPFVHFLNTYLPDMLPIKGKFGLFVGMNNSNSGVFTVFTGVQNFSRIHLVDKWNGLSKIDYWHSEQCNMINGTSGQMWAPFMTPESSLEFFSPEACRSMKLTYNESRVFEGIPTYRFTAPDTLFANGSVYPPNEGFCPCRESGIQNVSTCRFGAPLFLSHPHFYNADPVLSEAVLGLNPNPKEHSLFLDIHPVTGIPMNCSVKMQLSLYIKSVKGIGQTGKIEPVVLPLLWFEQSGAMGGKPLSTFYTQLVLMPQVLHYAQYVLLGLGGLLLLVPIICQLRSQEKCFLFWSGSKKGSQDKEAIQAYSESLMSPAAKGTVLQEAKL
Bfl-1 A1 inh: inhibitors of the anti-apoptotic protein A1, read as caspase activation; MEF A1-2A-BIM cells, Caspase-Glo 3/7 luminescence, 3 h; percent of clofoctol response, vehicle zero; 330,000 tested, 0.066% active; caspase activation, % (concentration not given with the values);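 active = over half of replicate activation scores above 10%, or exactly half above 10 with the replicate mean above 10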
Vif inh: HIV Vif inhibition; HEK293T cells, Vif self-association by quenched fluorescence, imaging, 24 h; inhibition, % at 7.49 µM; 340,000 tested, 0.35% active; in the data active = inhibition above about 50%, passing the limit was not always enough
TAG inh: reduces triacylglycerol accumulation in H9c2 cells; Nile Red lipid (TAG) fluorescence; cells loaded with 200 µM oleic acid; inhibition, % at 12.5 µM; 230,000 tested, 0.66% active; AID 651582;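 active = pattern-corrected inhibition of lipid staining of at least 50% with the nuclear-stain viability signal not falling by more than 50%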
Each line names hits and unclear results; the compound was inactive in the other large screens.

CSc1ccc(CN2CCC2(C)C(=O)NCc2ccc3c(c2)OCO3)cc1 (configuration not stated)	none (no result: SR-BI uptake up, SR-BI HDL uptake, Bfl-1 A1 inh)
O=C(COC(=O)/C=C/c1cccc(Cl)c1Cl)Nc1ccc2[nH]c(=O)[nH]c2c1	Bfl-1 A1 inh 16
COc1cc(/C=C2/SC(=S)N(Cc3ccccc3)C2=O)ccc1O	none (no result: TAG inh)
Cc1ccc2c(c1)C(=O)CCN2	Vif inh 50.6 (no result: TAG inh)
Cc1ccc(C(=O)OCC(=O)Nc2nc(-c3ccccc3)cs2)cc1NC(=O)c1ccco1	SR-BI HDL uptake 83
O=C1CCC/C(=N/NC(=O)c2ccc(NS(=O)(=O)c3cccs3)cc2)C1	Vif inh 52
COc1ccc([N+](=O)[O-])cc1N/C(=N/S(=O)(=O)c1ccccc1)c1ccccc1	SR-BI HDL uptake 73
O=C(Nc1c(C(=O)c2ccccc2)oc2ccccc12)c1cc(-c2ccccc2O)n[nH]1	SR-BI HDL uptake 74 (no result: TAG inh)
C/C(=N\NC(N)=S)c1ccccc1	SR-BI HDL uptake 86
COc1ccc(NC(=O)/C(C#N)=C/c2c(C)nn(-c3ccc(F)cc3)c2Cl)cc1Cl	SR-BI HDL uptake 71 (no result: TAG inh)
COc1cccc(CNC(=O)COc2cc3c(c4oc(=O)cc(C)c24)CCC(C)(C)O3)c1	SR-BI HDL uptake 77.1 (no result: TAG inh)
COc1ccc(CCCNC(=O)C2CCC(=O)N(Cc3ccccc3F)C2)cc1 (configuration not stated)	none (no result: TAG inh)
CCOc1ccc(NC(=O)CN(C)C(=O)c2cccc3ccccc23)cc1OCC	SR-BI HDL uptake 78 (no result: Bfl-1 A1 inh)
COc1cc(CCC(=O)Nc2cc(C)cc(C)c2)cc(OC)c1OC	SR-BI HDL uptake 83
CN=c1scc(-c2ccc([N+](=O)[O-])cc2)n1/N=C/c1ccco1	none
Cc1cc(=O)n2nc(N3CCC(C(=O)NCC(C)c4ccccc4)CC3)sc2n1 (configuration not stated)	none (no result: TAG inh)
CSc1ccccc1NC(=O)CN1CCN(S(=O)(=O)c2ccccc2[N+](=O)[O-])CC1	none
Cn1c(SCC(=O)NCc2cccs2)nnc1-c1ccncc1	Vif inh 59.4
CCOc1cc(C(c2c(C)[nH][nH]c2=O)c2c(C)[nH][nH]c2=O)ccc1OCc1ccc([N+](=O)[O-])cc1	none (no result: TAG inh)
COc1ccc(/C=C2\N=C(c3ccccc3)NNC2=O)cc1	none
COc1cc(C(=O)Nc2ccc(Cl)c(C(F)(F)F)c2)cc(OC)c1OC	none (no result: TAG inh)
O=C(NN=Cc1ccccc1OC(F)F)c1ccc(NS(=O)(=O)c2cccs2)cc1	SR-BI HDL uptake 82
Cc1cccc(-c2nc(CS(=O)CC(=O)NCCc3ccc(Cl)cc3)c(C)o2)c1 (configuration not stated)	none (no result: TAG inh)
CCOc1ccc(NC(=O)CN(C)C(=O)c2ccccc2CCc2ccccc2)cc1OCC	SR-BI HDL uptake 94
CCC(=O)Nc1ccc(C(=O)Cn2ncc(Cl)c(Cl)c2=O)cc1	TAG inh 61 (no result: SR-BI uptake up, SR-BI HDL uptake)
COc1ccccc1CC(=O)Nc1ncc(C)s1	none
Cc1cccn2cc(-c3c[nH]c4ccccc34)nc12	none
Cc1ccc(C(=O)NCCc2nnc3c(C(F)(F)F)cc(Cl)cn23)o1	none (no result: TAG inh)
Cc1ccc(CN2CCC(C)(Oc3ccc(Cl)cc3)C2)cc1 (configuration not stated)	none (no result: SR-BI uptake up, SR-BI HDL uptake, Bfl-1 A1 inh)
NS(=O)(=O)c1ccc(NC(=O)c2ccc(CNS(=O)(=O)c3cc(C(F)(F)F)ccc3Cl)cc2)cc1	none (no result: SR-BI uptake up, SR-BI HDL uptake)
COc1cc(/C=C/C(=O)OCC(=O)N2CCN(S(=O)(=O)c3ccc(C)cc3C)CC2)ccc1OC(F)F	SR-BI HDL uptake 78.1 (no result: Bfl-1 A1 inh)
Cc1cccc(C(=O)NNC(=O)c2ccc(Cl)cc2)c1O	SR-BI HDL uptake 75
Cc1ccccc1NS(=O)(=O)c1ccc(C(=O)NCCCN2CCCC2=O)cc1	none
CCOC(=O)c1sc(NC(=O)Nc2ccc(Cl)cc2)cc1C	SR-BI HDL uptake 76
Fc1ccc(-c2n[nH]c(=S)c3ccccc23)cc1	Vif inh 52.2
O=C(N/N=C/c1ccc([N+](=O)[O-])o1)c1ccccc1-n1cccc1	none (no result: TAG inh)
Cc1ccccc1CN1CCN(c2nc3ccccc3s2)CC1	none (no result: Vif inh, TAG inh)
O=C(Nc1ccc(N2CCCCC2)cc1)c1ccc2ccccc2n1	none
CC1CCN(S(=O)(=O)CCNC(=O)c2ccc3c(c2)OCO3)CC1	none
CC(C)C[C@@H](CO)N1CCN(Cc2cccc(C#N)c2)CCC1=O	none
Cc1ccc(-c2nc(NC(=O)c3nn(C)cc3[N+](=O)[O-])sc2C)cc1C	SR-BI HDL uptake 74, Bfl-1 A1 inh 39 (no result: Vif inh, TAG inh)
Nc1ccc(Nc2nc(-c3cccs3)cs2)cc1	SR-BI HDL uptake 100
O=C1CCNc2ccc(-c3ccccc3)cc21	none
N#Cc1cc(C(=O)c2cc(Cl)ccc2O)cn(-c2ccccc2)c1=O	SR-BI uptake up 76
CCOC(=O)N/N=C/c1cn(CCCOc2ccc(C)cc2)c2ccccc12	SR-BI HDL uptake 72 (no result: TAG inh)
CCCCOc1cccc2c(=O)n(CC(=O)Nc3ccc4c(c3)OCCO4)ccc12	Vif inh 73 (no result: SR-BI uptake up, SR-BI HDL uptake, Bfl-1 A1 inh)
O=C(Nc1ccccc1C(=O)O)c1cccc(NC(=O)c2ccccc2Cl)c1	none
C=CCN(Cc1cccs1)C(=O)COc1ccc2c(c1)OCO2	none
COC(=O)c1cc(C)ccc1/C=C1/Cc2c(C)cc(C)cc2C1=O	none (no result: Bfl-1 A1 inh)
COc1ccc(-c2csc(NC(=S)NC(=O)c3ccco3)n2)cc1Br	none (no result: TAG inh)
Cc1ccc(-c2sc(C(=O)NN)c(C)c2C#N)cc1	SR-BI HDL uptake 91.6, Bfl-1 A1 inh inconclusive
O=C(/C=C\c1ccc2c(c1)OCO2)Nc1c2c(nn1-c1ccc(Cl)cc1)CSC2	SR-BI HDL uptake 75
S=C(Nc1cccc(Cl)c1)N(CCCN1CCCC1)Cc1cccn1Cc1ccc(Cl)cc1	none
c1ccc(SCc2cn(C[C@H]3CC[C@@H]([C@@H]4CC[C@H](Cn5cc(CSc6ccccc6)nn5)O4)O3)nn2)cc1	none
COc1ccc(CCCNC(=O)C2Cc3c(-c4ccc5c(c4)OCO5)ccnc3O2)cc1 (configuration not stated)	none (no result: SR-BI uptake up, SR-BI HDL uptake, Bfl-1 A1 inh)
O=C(NN=Cc1ccc(O)cc1O)c1ccccc1NS(=O)(=O)c1cccs1	SR-BI HDL uptake 97
CC(=O)Oc1ccc(C(=O)Nc2cccc(C(=O)c3ccc(C)c(C)c3)c2)cc1	SR-BI HDL uptake 84.0
O=[N+]([O-])c1ccc2c(c1Nc1ccccc1)=NC1(CCCCC1)N=2	none (no result: Vif inh)
Nc1ccc(-c2nc(-c3ccccc3)nc3ccccc23)cc1	SR-BI HDL uptake 72 (no result: TAG inh)
O=C(COc1ccc(C(=O)c2ccccc2)cc1)NC1CCCCC1	SR-BI uptake up 69 (no result: TAG inh)
CCC(=Cc1ccccc1O)c1ccncc1	none (no result: Bfl-1 A1 inh)
COc1ccc([N+](=O)[O-])cc1NC(=O)Nc1ccc(OC)c(OC)c1	SR-BI HDL uptake 76
